Values after ≈ are worked out from the molar mass of the structure shown.
Columns and labels:
[1] = AUC in dog at 5 mg/kg, po; format: ADME, organism-based, Canis lupus familiaris; parameters: dose 5 mg/kg, route oral; conditions: plasma
How it was run: (§1)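 Male and female beagle dogs (n = 3) given oral gavage doses formulated as 5 mg/mL solutions in 5% dextrose with 20% ethanol, 30% propylene glycol and methanesulfonic acid, alone or with RTV (2.5 or 5 mg/kg). Plasma was taken at 12 time points over 12 h, extracted with ethyl acetate/hexane and analysed by reversed-phase HPLC with internal standard. AUC in µg·h/mL; Cmax and C12h in µg/mL.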

Cytochrome P450 3A4 = Cytochrome P450 3A4 (Homo sapiens, UniProt P08684); assay: Inhibition of CYP3A4 assessed as midazolam 1'- hydroxylation; format: ADME
Chain of Cytochrome P450 3A4 (P08684 whole entry): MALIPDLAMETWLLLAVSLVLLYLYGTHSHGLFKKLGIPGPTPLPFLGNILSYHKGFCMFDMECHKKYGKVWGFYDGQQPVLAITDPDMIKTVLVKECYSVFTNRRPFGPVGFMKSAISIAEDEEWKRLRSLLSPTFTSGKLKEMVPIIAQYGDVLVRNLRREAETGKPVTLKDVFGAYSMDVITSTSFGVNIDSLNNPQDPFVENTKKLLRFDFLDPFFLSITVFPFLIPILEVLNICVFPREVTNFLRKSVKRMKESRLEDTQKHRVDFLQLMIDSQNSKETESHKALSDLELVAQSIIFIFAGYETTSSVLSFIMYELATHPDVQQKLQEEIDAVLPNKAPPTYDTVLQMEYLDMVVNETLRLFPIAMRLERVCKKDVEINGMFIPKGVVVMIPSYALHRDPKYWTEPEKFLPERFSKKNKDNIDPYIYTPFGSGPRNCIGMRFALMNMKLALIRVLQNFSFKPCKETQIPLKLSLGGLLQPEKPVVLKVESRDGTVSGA
How it was run: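 CYP3A4 inhibition was measured as midazolam 1′-hydroxylation and expressed as Ki in nM.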

[2] = test system: Human immunodeficiency virus 1; assay: Antiviral activity against HIV1 bearing protease gene with A17 mutation infected in human MT4 cells after 5 days by MTT assay; format: functional, organism-based; conditions: Human immunodeficiency virus 1, MT4, 120 h
How it was run: (§2)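 HIV-1 A17 mutant clone carrying protease mutations L10F, V32I, M46I, I47V, Q58E and I84V, generated by in vitro serial passage under LPV/RTV. EC50 was determined in MT-4 cells. Wild-type reference strain was HIV-1 pNL4-3.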

Cytochrome P450 2C9 = Cytochrome P450 2C9 (Homo sapiens, UniProt P11712); assay: Inhibition of CYP2C9 assessed as Tolbutamide hydroxylation; format: ADME
Chain of Cytochrome P450 2C9 (P11712 whole entry): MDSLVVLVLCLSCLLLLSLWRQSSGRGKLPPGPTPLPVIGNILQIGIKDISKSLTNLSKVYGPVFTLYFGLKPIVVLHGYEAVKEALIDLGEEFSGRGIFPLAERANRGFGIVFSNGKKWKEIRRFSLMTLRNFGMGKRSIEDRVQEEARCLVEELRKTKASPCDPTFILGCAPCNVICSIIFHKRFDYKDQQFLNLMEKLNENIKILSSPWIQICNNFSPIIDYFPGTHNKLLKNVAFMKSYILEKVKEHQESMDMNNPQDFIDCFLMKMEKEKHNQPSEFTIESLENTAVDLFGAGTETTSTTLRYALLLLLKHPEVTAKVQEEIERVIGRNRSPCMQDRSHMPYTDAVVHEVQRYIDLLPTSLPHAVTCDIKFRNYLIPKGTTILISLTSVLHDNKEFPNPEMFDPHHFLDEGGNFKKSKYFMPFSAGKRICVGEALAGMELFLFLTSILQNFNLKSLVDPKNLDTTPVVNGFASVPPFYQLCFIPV
How it was run: (§3)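 CYP inhibition in vitro, with probe reactions of phenacetin O-deethylation (CYP1A2), tolbutamide hydroxylation (CYP2C9), S-mephenytoin hydroxylation (CYP2C19) and dextromethorphan O-demethylation (CYP2D6). Reported as IC50 in µM.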

Cytochrome P450 2D6 = Cytochrome P450 2D6 (Homo sapiens, UniProt P10635); assay: Inhibition of CYP2D6 assessed as dextromethorphan O-demethylation; format: ADME; how it was run: as §3
Chain of Cytochrome P450 2D6 (P10635 whole entry): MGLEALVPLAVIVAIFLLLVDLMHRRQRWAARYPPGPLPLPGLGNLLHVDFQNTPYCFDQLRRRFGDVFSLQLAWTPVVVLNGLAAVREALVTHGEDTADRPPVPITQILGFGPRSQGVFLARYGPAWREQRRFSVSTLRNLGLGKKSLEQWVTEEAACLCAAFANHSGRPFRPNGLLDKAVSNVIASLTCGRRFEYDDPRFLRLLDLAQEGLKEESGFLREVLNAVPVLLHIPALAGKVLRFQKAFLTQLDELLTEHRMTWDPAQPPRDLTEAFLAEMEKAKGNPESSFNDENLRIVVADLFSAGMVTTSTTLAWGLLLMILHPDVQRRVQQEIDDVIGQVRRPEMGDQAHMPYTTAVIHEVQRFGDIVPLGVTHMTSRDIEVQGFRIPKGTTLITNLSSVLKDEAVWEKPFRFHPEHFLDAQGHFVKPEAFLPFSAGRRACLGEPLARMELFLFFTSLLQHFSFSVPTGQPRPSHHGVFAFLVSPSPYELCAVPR

[3] = Solubility at pH 7.4; format: physicochemical; conditions: buffer
How it was run: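 Solubility measured in µg/mL at pH 7.4 and 25 °C.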

[4] = Concentration of drug after 12 hrs in dog at 5 mg/kg, po coadministered with 2.5 mg/kg ritonavir; format: ADME, organism-based, Canis lupus familiaris; conditions: in vivo, read-out: Drug uptake; how it was run: as §1
Cytochrome P450 1A2 = biological target: T1, Cytochrome P450 1A2 (Homo sapiens, UniProt P05177); assay: Inhibition of CYP1A2 assessed as phenacetin O-deethylation; format: ADME; how it was run: as §3
T1 sequence (P05177 whole entry): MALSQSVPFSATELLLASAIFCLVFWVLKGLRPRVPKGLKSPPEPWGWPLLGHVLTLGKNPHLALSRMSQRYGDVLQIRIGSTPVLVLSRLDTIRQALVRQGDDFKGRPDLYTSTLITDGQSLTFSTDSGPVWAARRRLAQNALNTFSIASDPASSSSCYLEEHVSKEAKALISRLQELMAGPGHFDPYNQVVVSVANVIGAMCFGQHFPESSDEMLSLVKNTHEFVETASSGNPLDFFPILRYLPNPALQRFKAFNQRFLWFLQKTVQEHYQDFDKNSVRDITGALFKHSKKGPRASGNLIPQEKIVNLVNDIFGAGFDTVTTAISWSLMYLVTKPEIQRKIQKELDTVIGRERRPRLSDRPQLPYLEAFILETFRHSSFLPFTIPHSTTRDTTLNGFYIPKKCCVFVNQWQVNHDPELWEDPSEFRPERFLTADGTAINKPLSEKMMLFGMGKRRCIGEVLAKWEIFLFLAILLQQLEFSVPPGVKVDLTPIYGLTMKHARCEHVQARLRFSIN

[5] = AUC in Sprague-Dawley rat at 5 mg/kg, po in presence of ritonavir; format: ADME, organism-based; parameters: dose 5 mg/kg, route oral; conditions: plasma
How it was run: (§4)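 Male Sprague-Dawley-derived rats (n = 3) dosed iv or by oral gavage with 5 mg/mL solutions in 5% dextrose containing 20% ethanol, 30% propylene glycol and methanesulfonic acid equivalents. Plasma was sampled at 10 time points over 8 h, extracted into ethyl acetate/hexane and analysed by reversed-phase HPLC with internal standard. AUC in µg·h/mL.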

[6] = Cmax in dog at 5 mg/kg, po coadministered with 5 mg/kg ritonavir; format: ADME, organism-based, Canis lupus familiaris; parameters: dose 5 mg/kg, route oral; conditions: in vivo; how it was run: as §1
[7] = Clearance in Sprague-Dawley rat at 5 mg/kg, iv; format: ADME, organism-based; parameters: dose 5 mg/kg, route intravenous; conditions: in vivo; how it was run: as §4
[8] = AUC in dog at 5 mg/kg, po coadministered with 2.5 mg/kg ritonavir; format: ADME, organism-based, Canis lupus familiaris; conditions: plasma; how it was run: as §1
[9] = test system: Human immunodeficiency virus 1; assay: Antiviral activity against wild-type HIV1 pNL4-3 infected in human MT4 cells after 5 days by MTT assay in presence of 50% human serum; format: functional, organism-based; conditions: Human immunodeficiency virus 1, MT4, 120 h
[10] = AUC in dog at 5 mg/kg, po coadministered with 5 mg/kg ritonavir; format: ADME, organism-based, Canis lupus familiaris; conditions: plasma; how it was run: as §1
Rattus norvegicus [11] = assay: Toxicity in Gunn rat assessed as unconjugated-bilirubin level at 125 mg/kg coadministered with ritonavir measured on day 1; format: organism-based; parameters: dose 125 mg/kg; conditions: in vivo
How it was run: (§5)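 Gunn rats (n = 8-10 per arm) dosed orally with compound in 5% ethanol/95% propylene glycol with p-toluenesulfonic acid, together with 50 mg/kg RTV. Plasma was sampled 4 h after the first and second doses. Drug was measured by HPLC and bilirubin […]. Change in bilirubin (mg/dL) reported as mean with SD.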

Serum [12] = assay: Drug level in Gunn rat serum at 125 mg/kg coadministered with ritonavir measured on day 1; format: ADME, organism-based; parameters: dose 125 mg/kg; conditions: in vivo; how it was run: as §5
Cytochrome P450 2C19 = Cytochrome P450 2C19 (Homo sapiens, UniProt P33261); assay: Inhibition of CYP2C19 assessed as S-mephenytion hydroxylation; format: ADME; how it was run: as §3
Chain of Cytochrome P450 2C19 (P33261 whole entry): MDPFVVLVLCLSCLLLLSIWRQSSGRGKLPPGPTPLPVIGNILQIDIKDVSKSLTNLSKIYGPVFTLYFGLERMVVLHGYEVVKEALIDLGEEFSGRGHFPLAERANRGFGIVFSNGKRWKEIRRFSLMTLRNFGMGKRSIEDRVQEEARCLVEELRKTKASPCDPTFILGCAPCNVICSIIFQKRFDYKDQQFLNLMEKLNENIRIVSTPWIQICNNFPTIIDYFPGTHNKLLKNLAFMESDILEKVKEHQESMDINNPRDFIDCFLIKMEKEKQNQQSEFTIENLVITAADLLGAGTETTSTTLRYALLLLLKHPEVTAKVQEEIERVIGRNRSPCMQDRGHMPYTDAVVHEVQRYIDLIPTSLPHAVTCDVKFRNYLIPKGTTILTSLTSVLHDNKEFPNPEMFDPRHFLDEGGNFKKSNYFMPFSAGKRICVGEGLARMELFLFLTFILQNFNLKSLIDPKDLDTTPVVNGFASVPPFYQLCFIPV

[13] = Cmax in dog at 5 mg/kg, po coadministered with 2.5 mg/kg ritonavir; format: ADME, organism-based, Canis lupus familiaris; parameters: dose 5 mg/kg, route oral; conditions: in vivo; how it was run: as §1
Cathepsin D = Cathepsin D (Homo sapiens, UniProt P07339); assay: Inhibition of cathepsin D
Chain of Cathepsin D (P07339 65-162 limits assumed): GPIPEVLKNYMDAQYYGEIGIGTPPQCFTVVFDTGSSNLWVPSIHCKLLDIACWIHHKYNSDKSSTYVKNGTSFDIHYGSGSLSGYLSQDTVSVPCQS
Chain of Cathepsin D (P07339 169-412 limits assumed): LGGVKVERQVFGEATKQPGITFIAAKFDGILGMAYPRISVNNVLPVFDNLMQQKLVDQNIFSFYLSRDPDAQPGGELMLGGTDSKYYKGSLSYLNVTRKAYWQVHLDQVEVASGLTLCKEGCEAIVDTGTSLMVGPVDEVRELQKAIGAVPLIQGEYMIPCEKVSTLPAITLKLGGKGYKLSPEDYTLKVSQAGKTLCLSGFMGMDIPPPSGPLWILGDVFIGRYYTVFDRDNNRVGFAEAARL

[14] = Cmax in dog at 5 mg/kg, po; format: ADME, organism-based, Canis lupus familiaris; parameters: dose 5 mg/kg, route oral; conditions: in vivo; how it was run: as §1
[15] = Concentration of drug after 12 hrs in dog at 5 mg/kg, po coadministered with 5 mg/kg ritonavir; format: ADME, organism-based, Canis lupus familiaris; conditions: in vivo, read-out: Drug uptake; how it was run: as §1
[16] = test system: Human immunodeficiency virus 1; assay: Antiviral activity against HIV1 bearing protease gene with B26 mutation infected in human MT4 cells after 5 days by MTT assay; format: functional, organism-based; conditions: Human immunodeficiency virus 1, MT4, 120 h
[17] = Oral bioavailability in Sprague-Dawley rat at 5 mg/kg; format: ADME, organism-based; conditions: in vivo; how it was run: as §4
[18] = test system: Human immunodeficiency virus 1; assay: Antiviral activity against HIV1 bearing protease gene with P25 mutation infected in human MT4 cells after 5 days by MTT assay; format: functional, organism-based; conditions: Human immunodeficiency virus 1, MT4, 120 h
[19] = Inhibition of human pepsin
[20] = test system: Human immunodeficiency virus 1; assay: Antiviral activity against wild-type HIV1 pNL4-3 infected in human MT4 cells after 5 days by MTT assay; format: functional, organism-based; conditions: Human immunodeficiency virus 1, MT4, 120 h
Renin = biological target: T2, Renin (Homo sapiens, UniProt P00797); assay: Inhibition of renin
T2 sequence (P00797 whole entry): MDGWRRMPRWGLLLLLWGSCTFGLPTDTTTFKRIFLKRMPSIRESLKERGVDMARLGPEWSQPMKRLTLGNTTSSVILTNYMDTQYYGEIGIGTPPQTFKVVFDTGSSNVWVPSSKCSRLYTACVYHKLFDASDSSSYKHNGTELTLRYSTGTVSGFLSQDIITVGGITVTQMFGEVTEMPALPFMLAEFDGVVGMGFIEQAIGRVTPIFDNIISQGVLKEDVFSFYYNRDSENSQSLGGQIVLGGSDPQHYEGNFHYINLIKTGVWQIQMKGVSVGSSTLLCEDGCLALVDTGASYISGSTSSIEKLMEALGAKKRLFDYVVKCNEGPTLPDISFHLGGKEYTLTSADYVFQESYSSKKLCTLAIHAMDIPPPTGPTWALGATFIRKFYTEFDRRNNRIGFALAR

[21] = Protein binding in human plasma by equilibrium dialysis; format: ADME, cell-free; conditions: read-out: PB (converted)
How it was run: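 Percentage bound in human plasma, determined by equilibrium dialysis.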

[22] = AUC in Sprague-Dawley rat at 5 mg/kg, po; format: ADME, organism-based; parameters: dose 5 mg/kg, route oral; conditions: plasma; how it was run: as §4
[23] = Half life in Sprague-Dawley rat at 5 mg/kg, iv; format: ADME, organism-based; parameters: dose 5 mg/kg, route intravenous; conditions: in vivo; how it was run: as §4
[24] = test system: Human immunodeficiency virus 1; assay: Fold resistance, ratio of EC50 for HIV1 bearing protease gene with A17 mutation to EC50 for wild-type HIV1 pNL4-3; format: functional; how it was run: as §2
Rattus norvegicus [25] = assay: Toxicity in Gunn rat assessed as unconjugated-bilirubin level at 250 mg/kg coadministered with ritonavir measured on day 1; format: organism-based; parameters: dose 250 mg/kg; conditions: in vivo; how it was run: as §5
Serum [26] = assay: Drug level in Gunn rat serum at 250 mg/kg coadministered with ritonavir measured on day 1; format: ADME, organism-based; parameters: dose 250 mg/kg; conditions: in vivo; how it was run: as §5

Structure (SMILES): COC(=O)N[C@H](C(=O)N[C@H](Cc1ccc(-c2ccccn2)cc1)C[C@H](O)[C@H](Cc1ccccc1)NC(=O)[C@@H](N1CCN(Cc2cccc(C(C)(C)O)n2)C1=O)C(C)(C)C)C(C)(C)C
- AUC [1]: 20 ng·h/mL
- Ki (Cytochrome P450 3A4): 66 nM
- EC50 [2]: 10 nM
- IC50 (Cytochrome P450 2C9): > 5000 nM
- IC50 (Cytochrome P450 2D6): > 5000 nM
- solubility [3]: 11.3 µg/mL (≈ 13.1 µM)
- concentration at 12 h [4]: 13 ng/mL
- IC50 (Cytochrome P450 1A2): > 5000 nM
- AUC [5]: 12900 ng·h/mL
- Cmax [6]: 2560 ng/mL
- clearance [7]: 22.5 mL/min/kg
- AUC [8]: 6720 ng·h/mL
- EC50 [9]: 19 nM
- AUC [10]: 10600 ng·h/mL
- Activity (Rattus norvegicus [11]): 0.125 mg/dL
- Drug uptake (Serum [12]): 9.37 µg/mL
- IC50 (Cytochrome P450 2C19): > 5000 nM
- Cmax [13]: 2220 ng/mL
- Ki (Cathepsin D): 540 nM
- Cmax [14]: 40 ng/mL
- concentration at 12 h [15]: 58 ng/mL
- EC50 [16]: 25 nM
- bioavailability [17]: 4.9%
- EC50 [18]: 45 nM
- Ki [19]: 200000 nM
- EC50 [20]: 3 nM
- Ki (Renin): > 20000 nM
- fraction unbound [21]: 0.018
- AUC [22]: 180 ng·h/mL
- half-life [23]: 30 min

Structure (SMILES): COC(=O)N[C@H](C(=O)N[C@@H](Cc1ccc(-c2ccccn2)cc1)C[C@H](O)[C@H](Cc1ccccc1)NC(=O)[C@@H](N1CCN(Cc2ccccc2OC)C1=O)C(C)(C)C)C(C)(C)C
- EC50 [2]: 49 nM
- Ratio EC50 [24]: 12
- AUC [5]: 9380 ng·h/mL
- clearance [7]: 36 mL/min/kg
- EC50 [9]: 17 nM
- bioavailability [17]: 3.1%
- EC50 [20]: 4 nM
- AUC [22]: 70 ng·h/mL
- half-life [23]: 72 min

Structure (SMILES): COC(=O)N[C@H](C(=O)N[C@@H](Cc1ccc(-c2ccccn2)cc1)C[C@H](O)[C@H](Cc1ccccc1)NC(=O)[C@@H](N1CCN(Cc2cccc(C)n2)C1=O)C(C)(C)C)C(C)(C)C
- EC50 [2]: 15 nM
- Ratio EC50 [24]: 1
- Activity (Rattus norvegicus [25]): 0.233 mg/dL
- Drug uptake (Serum [26]): 5.83 µg/mL
- EC50 [9]: 62 nM
- EC50 [20]: 13 nM

Reference: ChEMBL document CHEMBL1153436, “2-Pyridyl P1'-substituted symmetry-based human immunodeficiency virus protease inhibitors (A-792611 and A-790742) with potential for convenient dosing and reduced side effects” (J Med Chem, 2009)
